Data on six compounds can be found in article PMC6811699 (Stem Cells Translational Medicine, 2019).

For data set [1], the system named is induced sensory neuron cells (iSNs). Description: High-content imaging, neurite length analysis. The format is cell-based, human. The note with it: 48 hours, 0.01–10 μM, treated 24 hours after seeding. Summed up: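 iSNs from blood-derived neural precursors, specified (DAPT, SU5402, CHIR99021) then matured (BDNF, GDNF, NGF, NT-3, ascorbic acid, forskolin), reseeded to 96-well plates; dosed 24 h later, 10-fold dilutions, 0.01–10 μM, 0.1% DMSO final, quadruplicate wells, 48 h.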

The conditions of data set [2]: read-out: Reported neurite length IC50; literature values; cited from earlier work.
Data set [3] relates to patients. To be noted: cited from earlier work.
Data set [4] deals with induced sensory neuron cells (iSNs). Kind of data set: Resazurin reduction cell viability assay. It is filed as cell-based. The note with it: Homo sapiens, 48 h, read-out: Detected cell viability IC50. Summed up:
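iSNs were specified and matured, reseeded into 96‑well plates, and dosed 24 hours later. Compounds were given as four 10‑fold dilutions, 0.01–10 μM final, with 0.1% DMSO final, in quadruplicate wells, for 48 hours. Medium was then replaced with 10 μg/ml resazurin in snMat medium for 2 hours at 37°C, 5% CO₂. Fluorescence was read at 544/590 nm. There were three biological replicates, reported as mean ± SEM, and IC50 came from the dose–response.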
A general note: The colour change of resazurin is a common sign of viable cells or microbes.

For data set [5], the system named is iSNs. Description: Calcium imaging. The format is cell-based, human. To be noted: iSNs from adult nonmobilized PB, 30 μM α,β-meATP. Summed up:
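Mature iSNs were loaded with Fluo‑4‑AM for 1 hour at room temperature, then de‑esterified for 45 minutes. They were washed and kept in Hanks' balanced salt solution with 25 mM HEPES and 5.5 mM glucose. Agonists diluted in this buffer were applied at final 30 μM α,β‑meATP or 1 μM capsaicin to day‑7 iSNs in 96‑well plates. Peak calcium flux was recorded by epifluorescence microscopy with a xenon arc lamp.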

Where only a bound is given, the exact number is not on record here.

The IC50 is the concentration that inhibits the measured activity by half.

`N.N.[Cl][Pt][Cl]` [Cisplatin]: the “effect on neurite length / neurite degeneration” value in data set [1] is reported as “reduced neurite length in the absence of cytotoxicity”. Also, the IC50 in data set [2] is greater than 100000 nM. Also, in data set [3], the NP incidence is listed as 70–100%.

On to `CC[C@]1(O)C[C@H]2CN(CCc3c([nH]c4ccccc34)[C@@](C(=O)OC)(c3cc4c(cc3OC)N(C=O)[C@H]3[C@@](O)(C(=O)OC)[C@H](OC(C)=O)[C@]5(CC)C=CCN6CC[C@]43[C@@H]65)C2)C1` [Vincristine], for which, in data set [4], the IC50 was found to be 600 nM. Moreover, the “effect on neurite length / neurite degeneration” value in data set [1] is listed as “reduced neurite length in the absence of cytotoxicity”. Further, in data set [3], the NP incidence result is “Up to 20%” and the “Neurotoxic dose in patients” value is on record as 5–15 mg/m^2.

As for `Nc1ncnc2c1ncn2[C@@H]1O[C@H](COP(=O)(O)CP(=O)(O)OP(=O)(O)O)[C@@H](O)[C@H]1O` [α,β‐meATP, α,β‐methylene‐ATP], in data set [5], the “cytosolic calcium response” value is given as “robust elevation of cytosolic calcium”.

`CC(C)C[C@H](NC(=O)[C@H](Cc1ccccc1)NC(=O)c1cnccn1)B(O)O` [Bortezomib]: the IC50 in data set [4] stood at 1000 nM. In addition, the “effect on neurite length / neurite degeneration” value in data set [1] was “neurite degeneration only at the highest tested concentrations”. Besides, in data set [2], the IC50 was greater than 100000 nM. In addition, in data set [3], the NP incidence is listed as 20–30% and the “Neurotoxic dose in patients” value was 30 mg/m^2.

Turning to `COc1cc([C@@H]2c3cc4c(cc3[C@@H](O[C@@H]3O[C@@H]5CO[C@@H](C)O[C@H]5[C@H](O)[C@H]3O)[C@H]3COC(=O)[C@H]23)OCO4)cc(OC)c1O` [Etoposide], the “effect on neurite length / neurite degeneration” value in data set [1] was “reduced neurite length in the absence of cytotoxicity”. Further, in data set [2], the half-maximal inhibitory concentration (IC50) is 360 nM.

Consider `CC(=O)O[C@H]1C(=O)[C@@]2(C)[C@H]([C@H](OC(=O)c3ccccc3)[C@]3(O)C[C@H](OC(=O)[C@H](O)[C@@H](NC(=O)c4ccccc4)c4ccccc4)C(C)=C1C3(C)C)[C@]1(OC(C)=O)CO[C@@H]1C[C@@H]2O` [Taxol, Paclitaxel], for which the IC50 in data set [4] is 7400 nM; in data set [2], 5.6 to 10 nM. In addition, in data set [1], the “effect on neurite length / neurite degeneration” value was “reduced neurite length in the absence of cytotoxicity”.
